Target: T1, 5-hydroxytryptamine receptor 1A (Rattus norvegicus, UniProt P19327)
T1 sequence (P19327 whole entry): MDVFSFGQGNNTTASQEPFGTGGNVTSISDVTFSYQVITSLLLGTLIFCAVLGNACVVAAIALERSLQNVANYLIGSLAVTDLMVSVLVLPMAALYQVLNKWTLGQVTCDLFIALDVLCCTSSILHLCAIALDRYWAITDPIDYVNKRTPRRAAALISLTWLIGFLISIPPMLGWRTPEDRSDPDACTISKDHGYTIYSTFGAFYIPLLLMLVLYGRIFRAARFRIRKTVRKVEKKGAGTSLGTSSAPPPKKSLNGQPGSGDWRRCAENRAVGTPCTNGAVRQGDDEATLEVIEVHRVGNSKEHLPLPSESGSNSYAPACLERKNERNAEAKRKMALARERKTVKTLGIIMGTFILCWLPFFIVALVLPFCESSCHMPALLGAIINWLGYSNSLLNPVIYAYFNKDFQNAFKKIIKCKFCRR
Experiment: Binding affinity towards 5-hydroxytryptamine 1A receptor in rat cortex using [3H]8-OH-DPAT as a radioligand
Settings: not given
How it was run: (§1)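 Rat tissue membranes, competition against radioligand at 23 °C. Nonspecific binding: 5-HT for 5-HT1A (30 min), (+)-butaclamol for D2 (60 min), phentolamine for α1 (30 min). Tris HCl 50 mM pH 7.4 buffers. Filtration through glass-fibre filters, then scintillation counting. Run in triplicate; IC50 by nonlinear regression; Ki by Cheng–Prusoff; mean pKi of three determinations.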

Row | Ki [nM] | SMILES
1 | 0.468 | O=C(c1ccc(Cl)c(Cl)c1)N1CCC(F)(CNCc2cccc(-c3cnco3)n2)CC1
2 | 1.23 | O=C(c1ccc(Cl)c(Cl)c1)N1CCC(F)(CNCc2cccc(-c3cccs3)n2)CC1
3 | 0.204 | O=C(c1ccc(Cl)c(Cl)c1)N1CCC(F)(CNCc2cccc(-n3cccn3)n2)CC1

Organism: Rattus norvegicus
Experiment: Maximum inhibition of immobility in the rat.(Expressed as percentage of immobility observed in vehicle controls)
Assay type: functional
Settings: not given
How it was run: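 Rat forced swim: 15 min pre-swim in 17 cm water at 25 °C, then 5 min test 24 h later with blind scoring of immobility. Oral dosing (10 mL/kg) 60 min before the test, n = 10 per dose. Inhibition is the difference in median immobility from vehicle controls, as % of the control median.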

Row | SMILES | Inhibition [%]
4 | CNc1nc(CNCC2(F)CCN(C(=O)c3ccc(F)c(Cl)c3)CC2)ccc1C | >80
5 | CN(C)c1cccc(CNCC2(F)CCN(C(=O)c3ccc(F)c(Cl)c3)CC2)n1 | >80

System: Rattus norvegicus
Experiment: Effective intraperitoneal dose in vivo in rat after 15 mins to induce lower lip retraction
Assay type: functional
Settings: ip, 0.25 h
How it was run: (§2)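 Observed in 10 min windows centred 15 and 60 min post-dose, 10 s each minute, scoring lower lip retraction present or absent (0–10).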

Row | SMILES | ED50 [mg/kg]
6 | CNc1nc(CNCC2(F)CCN(C(=O)c3ccc(F)c(Cl)c3)CC2)ccc1C | 0.02
7 | CN(C)c1cccc(CNCC2(F)CCN(C(=O)c3ccc(F)c(Cl)c3)CC2)n1 | 0.29
8 | O=C(c1ccc(Cl)c(Cl)c1)N1CCC(F)(CNCc2cccc(-c3cnco3)n2)CC1 | 0.32
9 | O=C(c1ccc(Cl)c(Cl)c1)N1CCC(F)(CNCc2cccc(-c3cccs3)n2)CC1 | 0.32

Target: T2, 5-hydroxytryptamine receptor 1A (Homo sapiens, UniProt P08908)
T2 sequence (P08908 whole entry): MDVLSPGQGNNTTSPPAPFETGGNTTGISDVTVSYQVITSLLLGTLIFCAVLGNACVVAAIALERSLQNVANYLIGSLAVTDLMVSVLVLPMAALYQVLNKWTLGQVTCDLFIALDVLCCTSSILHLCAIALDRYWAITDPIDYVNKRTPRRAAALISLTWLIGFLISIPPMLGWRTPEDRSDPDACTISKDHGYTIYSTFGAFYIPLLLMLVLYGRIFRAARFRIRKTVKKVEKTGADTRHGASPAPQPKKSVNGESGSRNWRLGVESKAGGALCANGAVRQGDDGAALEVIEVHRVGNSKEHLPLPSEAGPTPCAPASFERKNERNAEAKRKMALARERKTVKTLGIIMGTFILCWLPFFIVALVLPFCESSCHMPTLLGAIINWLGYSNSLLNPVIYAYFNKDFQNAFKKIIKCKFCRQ
Experiment: In vitro effective concentration required to inhibit forskolin-stimulated cAMP levels in HA7 cells expressing human 5-HT1A receptor
Assay type: functional, cell-based
Settings: not given
How it was run: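 HeLa HA7 cells stably expressing human 5-HT1A, at 80–90% confluency, antibiotic-free for 24 h. Preincubated 10 min at RT in DMEM/10 mM Hepes, then drug at 0.1 nM–100 µM with 100 µM forskolin and 100 µM IBMX for 10 min at RT. Stopped with 0.1 N HCl; cAMP by radioimmunoassay as % of forskolin control; pEC50.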

Row | EC50 [nM] | SMILES
10 | 2.14 | CNc1nc(CNCC2(F)CCN(C(=O)c3ccc(F)c(Cl)c3)CC2)ccc1C
11 | 3.63 | CN(C)c1cccc(CNCC2(F)CCN(C(=O)c3ccc(F)c(Cl)c3)CC2)n1
12 | 8.91 | O=C(c1ccc(Cl)c(Cl)c1)N1CCC(F)(CNCc2cccc(-c3cnco3)n2)CC1
13 | 12 | O=C(c1ccc(Cl)c(Cl)c1)N1CCC(F)(CNCc2cccc(-c3cccs3)n2)CC1
14 | 28.2 | O=C(c1ccc(Cl)c(Cl)c1)N1CCC(F)(CNCc2cccc(-n3cccn3)n2)CC1

System: Rattus norvegicus
Experiment: Effective intraperitoneal dose in vivo in rat after 60 mins to induce lower lip retraction
Assay type: functional
Settings: ip, 1 h
How it was run: as §2

Row | SMILES | ED50 [mg/kg]
15 | CN(C)c1cccc(CNCC2(F)CCN(C(=O)c3ccc(F)c(Cl)c3)CC2)n1 | 0.11
16 | O=C(c1ccc(Cl)c(Cl)c1)N1CCC(F)(CNCc2cccc(-c3cnco3)n2)CC1 | 0.32
17 | O=C(c1ccc(Cl)c(Cl)c1)N1CCC(F)(CNCc2cccc(-c3cccs3)n2)CC1 | 0.32

Target: T3, Adrenergic receptor alpha-1 (Rattus norvegicus, UniProt P15823+P23944+P43140)
T3 sequence (P15823 whole entry): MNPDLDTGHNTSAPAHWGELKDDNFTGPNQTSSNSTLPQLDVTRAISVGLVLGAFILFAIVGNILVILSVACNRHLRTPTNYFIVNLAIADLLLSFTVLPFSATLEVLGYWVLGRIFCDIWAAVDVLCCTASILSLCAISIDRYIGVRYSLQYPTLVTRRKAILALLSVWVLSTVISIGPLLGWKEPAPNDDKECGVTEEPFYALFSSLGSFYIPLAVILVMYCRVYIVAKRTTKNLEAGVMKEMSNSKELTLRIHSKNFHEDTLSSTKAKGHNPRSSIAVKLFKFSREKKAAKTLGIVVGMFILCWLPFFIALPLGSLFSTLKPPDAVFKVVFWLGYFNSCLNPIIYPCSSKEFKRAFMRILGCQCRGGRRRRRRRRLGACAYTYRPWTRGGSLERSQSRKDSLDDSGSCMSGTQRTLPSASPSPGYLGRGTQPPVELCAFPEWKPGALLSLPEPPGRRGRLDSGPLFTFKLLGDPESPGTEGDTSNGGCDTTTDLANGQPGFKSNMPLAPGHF
T3 sequence (P23944 whole entry): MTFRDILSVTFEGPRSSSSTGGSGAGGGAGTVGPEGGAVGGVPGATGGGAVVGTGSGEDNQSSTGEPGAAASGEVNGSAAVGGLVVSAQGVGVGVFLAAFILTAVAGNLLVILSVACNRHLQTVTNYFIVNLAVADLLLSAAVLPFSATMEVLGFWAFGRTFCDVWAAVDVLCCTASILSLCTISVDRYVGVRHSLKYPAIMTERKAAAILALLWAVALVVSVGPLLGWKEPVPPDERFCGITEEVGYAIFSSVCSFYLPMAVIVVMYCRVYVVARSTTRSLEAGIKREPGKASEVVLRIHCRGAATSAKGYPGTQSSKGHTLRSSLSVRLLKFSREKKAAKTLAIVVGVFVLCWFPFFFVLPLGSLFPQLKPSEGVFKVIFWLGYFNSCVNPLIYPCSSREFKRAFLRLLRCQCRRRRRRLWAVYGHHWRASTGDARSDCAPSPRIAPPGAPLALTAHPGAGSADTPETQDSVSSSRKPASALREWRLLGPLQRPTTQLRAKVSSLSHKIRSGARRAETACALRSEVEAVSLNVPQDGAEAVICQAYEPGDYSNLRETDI
T3 sequence (P43140 whole entry): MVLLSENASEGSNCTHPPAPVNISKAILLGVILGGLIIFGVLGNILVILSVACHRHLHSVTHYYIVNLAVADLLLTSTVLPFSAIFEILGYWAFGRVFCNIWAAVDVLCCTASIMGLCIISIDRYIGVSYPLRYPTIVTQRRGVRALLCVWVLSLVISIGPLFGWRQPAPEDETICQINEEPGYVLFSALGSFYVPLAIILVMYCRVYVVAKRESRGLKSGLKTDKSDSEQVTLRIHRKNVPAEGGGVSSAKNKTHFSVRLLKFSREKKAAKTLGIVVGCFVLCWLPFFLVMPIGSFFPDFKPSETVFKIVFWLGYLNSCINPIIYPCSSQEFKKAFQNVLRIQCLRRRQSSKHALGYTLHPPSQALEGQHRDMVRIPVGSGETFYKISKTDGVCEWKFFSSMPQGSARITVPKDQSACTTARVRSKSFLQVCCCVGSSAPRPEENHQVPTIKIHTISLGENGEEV
Experiment: Binding affinity towards Alpha-1 adrenergic receptor using prazosin as a radioligand in rat cortex
Settings: not given
How it was run: as §1

Row | Log Ki | SMILES
18 | -6.68 | CN(C)c1cccc(CNCC2(F)CCN(C(=O)c3ccc(F)c(Cl)c3)CC2)n1
19 | -5.9 | O=C(c1ccc(Cl)c(Cl)c1)N1CCC(F)(CNCc2cccc(-c3cnco3)n2)CC1
20 | -6.72 | O=C(c1ccc(Cl)c(Cl)c1)N1CCC(F)(CNCc2cccc(-c3cccs3)n2)CC1

Organism: Rattus norvegicus
Experiment: Potency to produce a significant inhibition of immobility in the rat
Assay type: functional
Settings: not given
How it was run: (§3)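 Rat forced swim, 5 min test 24 h after a 15 min pre-swim, with oral dose (10 mL/kg) 60 min before the test, n = 10 per dose. Significant response: immobility <138 s, a value seen in <5% of vehicle controls. ED50 by linear interpolation of % responders.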

Row | SMILES | ED50 [mg/kg]
21 | CNc1nc(CNCC2(F)CCN(C(=O)c3ccc(F)c(Cl)c3)CC2)ccc1C | 0.05

System: Rattus norvegicus
Experiment: Induction of lower lip retraction in rat 60 min after administration, effective peroral dose determined in vivo
Assay type: functional
Settings: po, 1 h
How it was run: as §2

Row | SMILES | ED50 [mg/kg]
22 | CNc1nc(CNCC2(F)CCN(C(=O)c3ccc(F)c(Cl)c3)CC2)ccc1C | 0.08
23 | CN(C)c1cccc(CNCC2(F)CCN(C(=O)c3ccc(F)c(Cl)c3)CC2)n1 | 0.16
24 | O=C(c1ccc(Cl)c(Cl)c1)N1CCC(F)(CNCc2cccc(-c3cnco3)n2)CC1 | 1.3
25 | O=C(c1ccc(Cl)c(Cl)c1)N1CCC(F)(CNCc2cccc(-c3cccs3)n2)CC1 | 1.3

System: Rattus norvegicus
Experiment: Effective dose in vivo in rat to induce lower lip retraction
Assay type: functional
Settings: not given
How it was run: as §2

Row | SMILES | ED50 [mg/kg]
26 | O=C(c1ccc(Cl)c(Cl)c1)N1CCC(F)(CNCc2cccc(-n3cccn3)n2)CC1 | 1.3

Target: D(2) dopamine receptor (Rattus norvegicus, UniProt P61169)
Experiment: Binding affinity towards Dopamine receptor D2 in rat striatum using YM-09151-2 as a radioligand
Assay type: tissue-based
Settings: not given
How it was run: as §1

D(2) dopamine receptor, sequence (P61169 whole entry): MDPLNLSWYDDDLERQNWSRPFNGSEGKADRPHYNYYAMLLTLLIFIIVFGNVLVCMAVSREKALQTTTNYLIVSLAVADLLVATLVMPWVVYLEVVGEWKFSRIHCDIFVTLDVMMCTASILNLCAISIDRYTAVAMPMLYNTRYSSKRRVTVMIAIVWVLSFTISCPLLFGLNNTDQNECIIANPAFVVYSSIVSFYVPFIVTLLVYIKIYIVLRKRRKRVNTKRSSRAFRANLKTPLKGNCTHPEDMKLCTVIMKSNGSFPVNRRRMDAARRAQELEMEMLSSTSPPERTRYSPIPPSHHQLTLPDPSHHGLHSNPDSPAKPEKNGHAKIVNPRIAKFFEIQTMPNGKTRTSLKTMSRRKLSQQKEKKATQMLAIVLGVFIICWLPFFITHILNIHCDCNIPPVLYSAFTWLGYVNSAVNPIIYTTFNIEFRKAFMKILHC

Row | Ki [nM] | SMILES
27 | 2240 | O=C(c1ccc(Cl)c(Cl)c1)N1CCC(F)(CNCc2cccc(-c3cnco3)n2)CC1
28 | 457 | O=C(c1ccc(Cl)c(Cl)c1)N1CCC(F)(CNCc2cccc(-c3cccs3)n2)CC1

Organism: Rattus norvegicus
Experiment: Potency to produce a significant inhibition of immobility in the rat.
Assay type: functional
Settings: not given
How it was run: as §3

Row | SMILES | ED50 [mg/kg]
29 | CN(C)c1cccc(CNCC2(F)CCN(C(=O)c3ccc(F)c(Cl)c3)CC2)n1 | 0.16
